This is an account of results in publication PMC4452124 (Toxicology research, 2014).

As usually defined, the CC50 is the concentration giving 50% cytotoxicity. Read a high CC50 as better tolerance by the cells.

Where two headings read alike, the source gives them in different places.

Data set [1] deals with T1, human BCRP (Homo sapiens, UniProt Q9UNQ0).
T1 sequence (Q9UNQ0 1-655): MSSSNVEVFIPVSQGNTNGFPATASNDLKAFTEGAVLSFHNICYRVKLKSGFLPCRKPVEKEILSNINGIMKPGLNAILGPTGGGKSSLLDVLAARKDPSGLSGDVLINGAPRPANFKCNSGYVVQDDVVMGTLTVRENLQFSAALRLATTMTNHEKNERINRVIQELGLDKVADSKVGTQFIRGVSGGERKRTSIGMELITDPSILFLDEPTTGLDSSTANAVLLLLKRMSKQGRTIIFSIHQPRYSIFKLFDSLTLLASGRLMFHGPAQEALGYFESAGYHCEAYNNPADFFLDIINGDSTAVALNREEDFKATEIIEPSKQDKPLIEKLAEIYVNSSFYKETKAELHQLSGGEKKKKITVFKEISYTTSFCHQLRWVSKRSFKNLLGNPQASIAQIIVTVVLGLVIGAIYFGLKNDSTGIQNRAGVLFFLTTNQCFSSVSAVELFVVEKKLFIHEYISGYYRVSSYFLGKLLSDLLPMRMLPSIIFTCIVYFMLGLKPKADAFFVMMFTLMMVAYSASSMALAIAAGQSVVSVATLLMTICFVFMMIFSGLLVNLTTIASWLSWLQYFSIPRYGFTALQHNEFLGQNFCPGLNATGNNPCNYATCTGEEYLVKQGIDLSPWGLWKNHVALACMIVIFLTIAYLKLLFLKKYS
Description: biochemical.

For data set [2], the target named is T1, human BCRP. Nature of the data set: biochemical. This is another data set of the same source.
The target of data set [3] is T2, BCRP in BeWo cells (Homo sapiens, UniProt Q9UNQ0).
T2 sequence (Q9UNQ0 1-655): T1 sequence (Q9UNQ0 1-655)

The target of data set [4] is T1, human BCRP.
For data set [5], the target named is T1, human BCRP. Description: BCRP ATPase assay, activation of baseline activity. The format is biochemical. The conditions noted are these: absence of sulfasalazine.
Data set [6] in a line: alamarBlue cell viability, HEK cells expressing empty vector. In kind it is cell-based. The conditions noted are these: human. In general terms: Resazurin is reduced to fluorescent resorufin, in cell work by metabolically active cells.
Data set [7] deals with BCRP (Q141K variant). Description: alamarBlue cell viability, HEK cells expressing Q141K BCRP. The following applies: human. The format is cell-based.
The test system of data set [8] is BCRP (wild-type). Nature of the data set: alamarBlue cell viability, HEK cells expressing WT BCRP. In kind it is cell-based. The following applies: human.
Data set [9] concerns the target T2, BCRP in BeWo cells. Description: Intracellular zearalenone accumulation by ELISA in BeWo cells. The format is cell-based. The conditions noted are these: zearalenone 10 μM, Ko143 1 μM. For orientation: An ELISA detects its analyte on a solid surface through an enzyme-linked reagent.
For data set [10], the target named is T3, Bcrp (Mus musculus, UniProt Q7TMS5).
T3 sequence (Q7TMS5 1-657): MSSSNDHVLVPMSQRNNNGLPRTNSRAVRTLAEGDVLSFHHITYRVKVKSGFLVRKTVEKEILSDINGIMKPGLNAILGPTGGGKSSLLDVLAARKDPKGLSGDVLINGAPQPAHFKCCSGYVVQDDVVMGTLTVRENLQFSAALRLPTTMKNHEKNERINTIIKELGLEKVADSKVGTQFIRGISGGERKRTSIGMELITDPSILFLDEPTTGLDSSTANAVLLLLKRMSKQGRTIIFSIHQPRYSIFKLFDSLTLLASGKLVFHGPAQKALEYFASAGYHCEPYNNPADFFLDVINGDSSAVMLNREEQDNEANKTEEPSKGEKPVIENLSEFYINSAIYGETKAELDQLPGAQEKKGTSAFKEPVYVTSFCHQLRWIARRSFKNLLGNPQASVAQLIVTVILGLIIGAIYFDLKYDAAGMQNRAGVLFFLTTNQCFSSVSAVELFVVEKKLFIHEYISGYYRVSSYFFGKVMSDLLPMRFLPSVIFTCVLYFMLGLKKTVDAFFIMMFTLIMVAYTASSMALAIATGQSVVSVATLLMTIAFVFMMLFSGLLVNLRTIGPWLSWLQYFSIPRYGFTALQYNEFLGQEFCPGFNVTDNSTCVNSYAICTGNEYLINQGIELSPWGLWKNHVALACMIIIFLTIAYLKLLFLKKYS
Description: Pilot study of plasma zearalenone in Bcrp-null versus wild-type mice. In kind it is in vivo. The conditions noted are these: after oral dosing, pilot studies, data not shown.

Data set [11] concerns BCRP protein expression in BeWo cells. Description: Western blot of BCRP protein in BeWo cells after zearalenone exposure. In kind it is cell-based, human. The conditions noted are these: 48 h, 1 or 10 μM. The method in brief: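 BeWo choriocarcinoma cells grown in DMEM F-12 with 10% FBS and 1% penicillin-streptomycin at 37°C, 5% CO2, used at 80–90% confluence, then exposed to test compound (0, 1 or 10 μM). Lysate protein measured by BCA; 5 μg resolved on 4–12% Bis-Tris SDS gels and probed for BCRP (~72 kDa), with β-actin as loading control. Bands semi-quantified.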
In general terms: In western blotting, separated proteins are transferred to a membrane and probed.

Data set [12] has as its target T4, WT BCRP in HEK cells (Homo sapiens, UniProt Q9UNQ0).
T4 sequence (Q9UNQ0 1-655): T1 sequence (Q9UNQ0 1-655)
Nature of the data set: Hoechst 33342 fluorescent substrate transport assay in WT BCRP HEK cells. The conditions noted are these: Hoechst 33342 7 μM. In kind it is cell-based.

[13] abbreviates: Inhibitory Concentration (IC50) Vesicle Assay, Lucifer yellow (50 μM) transport, 2 min, 37°C.
[14] abbreviates: BeWo cells, Hoechst 33342 15 μM.

For `Fc1ccc([C@]2(Cn3cncn3)O[C@H]2c2ccccc2Cl)cc1` (racemic) [Epoxiconazole, epoxiconazole], the IC50 in [1] (setting [13]) is 64.7 µM; in [2], > 100 µM.

With `CC(C)(c1ccc(O)cc1)c1ccc(O)cc1` [Bisphenol A, bisphenol A], the “Concentration that increased intracellular Hoechst 33342 fluorescence” value in data set [3] (setting [14]) worked out at 50 µM. Further, the IC50 in data set [1] (setting [13]) was 55.5 µM; in [2], > 100 µM.

With `O=c1c(-c2ccc(O)cc2)coc2cc(O)cc(O)c12` [Genistein, genistein], in data set [3] (human), the “Concentration that increased intracellular Hoechst 33342 fluorescence” value was ≥ 10 µM and the “Increase in retention of Hoechst 33342” value is listed as 50–100%. For the same molecule, the “Change in BCRP-mediated ATPase activity” value in data set [4] is “no change in ATPase activity was detected”. Besides, the IC50 in data set [1] (Inhibitory Concentration (IC50) Vesicle Assay) worked out at 1.9 µM. Moreover, the “Concentration that stimulated baseline ATPase activity” value in [5] is ≥ 0.01 µM.

`COc1ccc(C(c2ccc(OC)cc2)C(Cl)(Cl)Cl)cc1` [Methoxychlor, methoxychlor]: in [3] (setting [14]), the “Concentration that increased intracellular Hoechst 33342 fluorescence” value was 100 µM. Besides, the IC50 was determined as 38 µM in [1] (setting [13]) and 5.2 µM in data set [2].

`O=C1c2c(O)ccc(O)c2C(=O)c2c(NCCNCCO)ccc(NCCNCCO)c21` [Mitoxantrone, mitoxantrone, reference compound]: the figures for the cytotoxic concentration (CC50) in data set [6], in data set [7] and in [8] were 0.34 µM, 1.14 µM and 3.19 µM, respectively.

Regarding `CCCCC(C#N)(Cn1cncn1)c1ccc(Cl)cc1` (stereo not drawn) [Myclobutanil, myclobutanil], the IC50 in [1] (setting [13]) worked out at 62.7 µM; in [2], 79 µM.

As for `CCCN(CCOc1c(Cl)cc(Cl)cc1Cl)C(=O)n1ccnc1` [Prochloraz, prochloraz], the values for the IC50 in data set [1] (setting [13]) and in data set [2] were 18.7 µM and 42.6 µM, respectively.

Take `C#CCOS(=O)OC1CCCCC1Oc1ccc(C(C)(C)C)cc1` (stereo not drawn) [Propargite, propargite]: the results for the IC50 in data set [1] (setting [13]) and in data set [2] were 31.8 µM and 2.6 µM, respectively.

Regarding `CCCC1COC(Cn2cncn2)(c2ccc(Cl)cc2Cl)O1` (stereo not drawn) [Propiconazole, propiconazole], the IC50 in data set [1] (setting [13]) amounted to 51.3 µM; in data set [2], 63.6 µM.

Turning to `CC(C)(C)C(O)(CCc1ccc(Cl)cc1)Cn1cncn1` (stereo not drawn) [Tebuconazole, tebuconazole], the results for the IC50 in data set [1] (setting [13]) and in [2] were 41.1 µM and > 100 µM, respectively.

For `CCC[CH2][Sn]([CH2]CCC)[CH2]CCC` [Tributyltin, tributyltin], the “Increase in retention of Hoechst 33342” value in data set [3] (BeWo cells) was 50–100%. In addition, the “Concentration that increased intracellular Hoechst 33342 fluorescence” value in data set [3] (setting [14]) was ≥ 10 µM. For the same molecule, in data set [1] (read-out: Inhibitory Concentration (IC50) Vesicle Assay, Lucifer yellow (50 μM) transport, 2 min, 37°C), the IC50 was found to be 30.5 µM.

Turning to `C[C@H]1CCCC(=O)CCC/C=C/c2cc(O)cc(O)c2C(=O)O1` [Zearalenone, zearalenone], the “Concentration that increased intracellular Hoechst 33342 fluorescence” value in data set [3] (setting [14]) turned out to be 50 µM. Moreover, the “Increase of intracellular zearalenone levels on BCRP inhibition with Ko143” value in [9] is 2.7 fold. Besides, the half-maximal cytotoxic concentration (CC50) at 72 h in [6] is 45.6 µM; in data set [7], 40.6 µM; in data set [8] it was 171 µM. Further, the IC50 amounted to 4.8 µM in [1] (setting [13]) and 40.6 µM in data set [2]. Moreover, the “Plasma zearalenone levels, Bcrp-null mice compared to wild-types” value in data set [10] is ~ 10 fold. In addition, the “Effect on BCRP protein expression” value in [11] is on record as “did not alter BCRP protein expression”. Also, the “Concentrations that increased Hoechst accumulation” value in [12] is 10 to 100 µM.
